Laboratory results as given in ChEMBL document CHEMBL3112476, “Inhibition of IκB kinase-β and IκB kinase-α by heterocyclic adamantyl arotinoids” (Bioorg Med Chem, 2014).

Key:
[1] = molecular target: T1, Retinoic acid receptor alpha (Homo sapiens) (UniProt P10276); experiment: Antagonist activity at Gal4-fused RARalpha (unknown origin) transfected in HEK293 cells assessed as ATRA-induced transcriptional activity at 4 uM by luciferase/beta-galactosidase reporter gene assay relative to ATRA-treated control; assay type: cell-based; set-up: scale not given: the % may be the effect or the level left
T1 sequence (whole entry): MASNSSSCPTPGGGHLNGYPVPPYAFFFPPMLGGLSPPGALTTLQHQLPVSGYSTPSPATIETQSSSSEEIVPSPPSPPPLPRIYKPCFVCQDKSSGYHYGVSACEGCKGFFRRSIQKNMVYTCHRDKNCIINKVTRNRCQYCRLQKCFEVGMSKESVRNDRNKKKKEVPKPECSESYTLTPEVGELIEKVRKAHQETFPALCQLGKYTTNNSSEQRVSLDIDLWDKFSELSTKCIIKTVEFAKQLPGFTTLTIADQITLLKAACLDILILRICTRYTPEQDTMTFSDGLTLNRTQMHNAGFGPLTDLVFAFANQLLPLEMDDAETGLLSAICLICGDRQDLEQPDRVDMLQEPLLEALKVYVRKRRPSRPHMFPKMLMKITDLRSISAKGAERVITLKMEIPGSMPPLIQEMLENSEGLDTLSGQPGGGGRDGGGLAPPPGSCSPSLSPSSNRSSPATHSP
Outline: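 Same Gal4-RARα HEK-293 UAS-luciferase system, stimulated with 0.1 µM atRA alone or with 4 µM compound (40-fold molar excess); 1 µM UVI2024 served as control antagonist. Background-subtracted luciferase was normalized to β-galactosidase and given as percent of atRA-stimulated cells. Data: 2–3 experiments, triplicate.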

[2] = molecular target: T2, Inhibitor of nuclear factor kappa-B kinase subunit beta (Homo sapiens) (UniProt O14920); experiment: Inhibition of recombinant IKKbeta (unknown origin) using ulight-IkappaomegaBalpha as substrate at 20 uM after 1 hr by LANCE ultra TR-FRET assay relative to control
T2 sequence (whole entry): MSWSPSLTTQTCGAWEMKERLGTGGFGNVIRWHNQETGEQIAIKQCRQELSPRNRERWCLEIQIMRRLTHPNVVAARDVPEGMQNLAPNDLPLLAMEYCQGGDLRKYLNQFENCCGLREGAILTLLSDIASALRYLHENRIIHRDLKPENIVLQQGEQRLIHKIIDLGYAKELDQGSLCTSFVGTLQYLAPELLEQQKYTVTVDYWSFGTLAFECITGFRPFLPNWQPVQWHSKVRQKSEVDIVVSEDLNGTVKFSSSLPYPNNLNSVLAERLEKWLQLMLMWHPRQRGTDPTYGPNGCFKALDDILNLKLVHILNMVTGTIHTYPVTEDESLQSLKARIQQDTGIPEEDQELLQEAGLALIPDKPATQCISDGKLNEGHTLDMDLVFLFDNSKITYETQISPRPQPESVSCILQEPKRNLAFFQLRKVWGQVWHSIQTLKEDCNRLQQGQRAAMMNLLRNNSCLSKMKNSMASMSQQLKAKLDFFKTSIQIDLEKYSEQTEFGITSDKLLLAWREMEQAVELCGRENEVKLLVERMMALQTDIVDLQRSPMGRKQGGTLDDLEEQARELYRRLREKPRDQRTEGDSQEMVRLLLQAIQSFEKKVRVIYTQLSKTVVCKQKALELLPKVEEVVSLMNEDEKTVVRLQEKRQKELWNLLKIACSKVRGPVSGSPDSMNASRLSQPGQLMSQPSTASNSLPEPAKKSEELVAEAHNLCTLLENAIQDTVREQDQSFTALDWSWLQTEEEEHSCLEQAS

[3] = molecular target: T3, Inhibitor of nuclear factor kappa-B kinase subunit epsilon (Homo sapiens) (UniProt Q14164); experiment: Inhibition of recombinant IKKepsilon (unknown origin) using ulight-rpS6 as substrate at 20 uM after 2 hrs by LANCE ultra TR-FRET assay relative to control
T3 sequence (whole entry): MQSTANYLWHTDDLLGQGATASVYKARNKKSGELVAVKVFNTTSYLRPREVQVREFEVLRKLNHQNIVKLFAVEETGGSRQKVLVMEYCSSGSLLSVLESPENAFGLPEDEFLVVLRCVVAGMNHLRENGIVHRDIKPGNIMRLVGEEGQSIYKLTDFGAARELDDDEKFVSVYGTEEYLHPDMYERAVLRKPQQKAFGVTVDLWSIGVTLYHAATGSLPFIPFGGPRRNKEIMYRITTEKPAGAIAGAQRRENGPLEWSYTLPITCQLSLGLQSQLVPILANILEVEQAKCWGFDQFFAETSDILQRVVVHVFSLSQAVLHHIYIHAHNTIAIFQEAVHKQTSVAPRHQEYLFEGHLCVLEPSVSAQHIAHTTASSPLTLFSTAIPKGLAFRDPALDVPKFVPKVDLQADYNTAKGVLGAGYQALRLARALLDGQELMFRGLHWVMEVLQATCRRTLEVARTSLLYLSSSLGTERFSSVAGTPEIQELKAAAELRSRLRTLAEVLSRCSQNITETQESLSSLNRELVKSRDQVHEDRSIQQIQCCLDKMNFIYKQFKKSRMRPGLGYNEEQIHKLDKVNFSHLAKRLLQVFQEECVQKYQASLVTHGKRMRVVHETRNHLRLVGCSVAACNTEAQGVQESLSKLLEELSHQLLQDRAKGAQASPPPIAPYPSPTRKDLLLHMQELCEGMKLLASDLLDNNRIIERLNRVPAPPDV

[4] = Cytotoxicity against human Jurkat T cells assessed as cell viability at 4 uM after 24 hrs by CellTiter-Glo assay relative to control; assay type: functional; conditions: read-out: Activity
Outline: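 Jurkat cells in 0.5% FBS RPMI were exposed to 4 µM compound or 0.1% DMSO for 24 h. Viability was read as ATP by CellTiter-Glo luminescence and expressed as percent of solvent control; below 60% counted as cell killing. Data: three experiments, triplicate.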

Cc1cc(O)c(C23CC4CC(CC(C4)C2)C3)cc1-c1ncc(-c2ccc(C(=O)O)cc2)s1
Activity [1]: 33.2%
inhibition [2]: 95%
inhibition [3]: 0%
viability at 4 µM [4]: 39%

COCCOCOc1cc(C)c(-c2ccc(/C=C/C(=O)O)cc2Cl)cc1C12CC3CC(CC(C3)C1)C2
Activity [1]: 61.5%
inhibition [2]: 4.3%
inhibition [3]: 2.9%
viability at 4 µM [4]: 83.7%

Cc1cc(O)c(C23CC4CC(CC(C4)C2)C3)cc1-c1ccc(CC(=O)O)cc1Cl
Activity [1]: 79.7%
inhibition [2]: 4.9%
inhibition [3]: 8.5%
viability at 4 µM [4]: 45.8%

COCCOCOc1cc(C)c(-c2ncc(/C=C/C(=O)O)nc2OC)cc1C12CC3CC(CC(C3)C1)C2
Activity [1]: 99.5%
inhibition [2]: 3.8%
inhibition [3]: 5.9%
viability at 4 µM [4]: 96.5%

COCCOCOc1cc(C)c(-c2ncc(/C=C/C(=O)O)s2)cc1C12CC3CC(CC(C3)C1)C2
Activity [1]: 75.3%
inhibition [2]: 12.2%
inhibition [3]: 11.1%
viability at 4 µM [4]: 96.1%

COCCOCOc1ccc(-c2ncc(/C=C/C(=O)O)nc2OC)cc1C12CC3CC(CC(C3)C1)C2
Activity [1]: 78.7%
inhibition [2]: 1.6%
inhibition [3]: 9.4%
viability at 4 µM [4]: 94.9%

COCCOCOc1cc(C)c(-c2ncc(-c3ccc(C(=O)O)cc3)s2)cc1C12CC3CC(CC(C3)C1)C2
Activity [1]: 61.6%
inhibition [2]: 87.7%
inhibition [3]: 17%
viability at 4 µM [4]: 59.5%

Cc1cc(O)c(C23CC4CC(CC(C4)C2)C3)cc1-c1ccc2cc(C(=O)O)ccc2c1Cl
Activity [1]: 90%
inhibition [2]: 96.4%
inhibition [3]: 41.5%
viability at 4 µM [4]: 7.7%

Cc1cc(O)c(C23CC4CC(CC(C4)C2)C3)cc1-c1ccc(/C=C/C(=O)O)cc1Cl
Activity [1]: 67.1%
inhibition [2]: 4.9%
inhibition [3]: 11.9%
viability at 4 µM [4]: 34.1%

COCCOCOc1cc(C)c(-c2ccc(CC(=O)O)cc2Cl)cc1C12CC3CC(CC(C3)C1)C2
Activity [1]: 74.1%
inhibition [2]: 39.8%
inhibition [3]: 0%
viability at 4 µM [4]: 86.8%

COc1nc(/C=C/C(=O)O)cnc1-c1ccc(O)c(C23CC4CC(CC(C4)C2)C3)c1
Activity [1]: 93.2%
inhibition [2]: 8.2%
inhibition [3]: 7.8%
viability at 4 µM [4]: 60.9%

COCCOCOc1ccc(-c2ncc(-c3ccc(C(=O)O)cc3)nc2OC)cc1C12CC3CC(CC(C3)C1)C2
Activity [1]: 109%
inhibition [2]: 25.4%
inhibition [3]: 18.8%
viability at 4 µM [4]: 91.4%

O=C(O)c1ccc(-c2cnc(-c3ccc(O)c(C45CC6CC(CC(C6)C4)C5)c3)s2)cc1
Activity [1]: 66.2%
inhibition [2]: 94.1%
inhibition [3]: 11.6%
viability at 4 µM [4]: 6%

COCCOCOc1cc(C)c(-c2ccc3cc(C(=O)O)ccc3c2Cl)cc1C12CC3CC(CC(C3)C1)C2
Activity [1]: 82.7%
inhibition [2]: 79.2%
inhibition [3]: 13.7%
viability at 4 µM [4]: 33.1%

COCCOCOc1ccc(-c2ncc(/C=C/C(=O)O)s2)cc1C12CC3CC(CC(C3)C1)C2
Activity [1]: 94.2%
inhibition [2]: 1.9%
inhibition [3]: 14.3%
viability at 4 µM [4]: 103%

COCCOCOc1ccc(-c2ncc(-c3ccc(C(=O)O)cc3)s2)cc1C12CC3CC(CC(C3)C1)C2
Activity [1]: 92.4%
inhibition [2]: 89.3%
inhibition [3]: 25.3%
viability at 4 µM [4]: 74.5%

CC(=O)NCCCOc1cc(/C=C/C(=O)O)ccc1-c1cc(C23CC4CC(CC(C4)C2)C3)c(O)cc1C
Activity [1]: 70%
inhibition [2]: 0%
inhibition [3]: 5.2%
viability at 4 µM [4]: 28%

O=C(O)/C=C/c1cnc(-c2ccc(O)c(C34CC5CC(CC(C5)C3)C4)c2)s1
Activity [1]: 92.4%
inhibition [2]: 5%
inhibition [3]: 0%
viability at 4 µM [4]: 92.9%

COc1nc(-c2ccc(C(=O)O)cc2)cnc1-c1ccc(O)c(C23CC4CC(CC(C4)C2)C3)c1
Activity [1]: 95.4%
inhibition [2]: 83.9%
inhibition [3]: 26.1%
viability at 4 µM [4]: 14.9%

COc1nc(/C=C/C(=O)O)cnc1-c1cc(C23CC4CC(CC(C4)C2)C3)c(O)cc1C
Activity [1]: 89%
inhibition [2]: 7.3%
inhibition [3]: 6.7%
viability at 4 µM [4]: 70.9%

Cc1cc(O)c(C23CC4CC(CC(C4)C2)C3)cc1-c1ncc(/C=C/C(=O)O)s1
Activity [1]: 87.3%
inhibition [2]: 26.2%
inhibition [3]: 0%
viability at 4 µM [4]: 92.3%
